{"data": "Results gathered from unrelated publications", "target": "G protein-coupled receptor kinase 3 (GRK3, Homo sapiens, UniProt P35626)", "Sequence (P35626 1-688, as in one of the studies)": "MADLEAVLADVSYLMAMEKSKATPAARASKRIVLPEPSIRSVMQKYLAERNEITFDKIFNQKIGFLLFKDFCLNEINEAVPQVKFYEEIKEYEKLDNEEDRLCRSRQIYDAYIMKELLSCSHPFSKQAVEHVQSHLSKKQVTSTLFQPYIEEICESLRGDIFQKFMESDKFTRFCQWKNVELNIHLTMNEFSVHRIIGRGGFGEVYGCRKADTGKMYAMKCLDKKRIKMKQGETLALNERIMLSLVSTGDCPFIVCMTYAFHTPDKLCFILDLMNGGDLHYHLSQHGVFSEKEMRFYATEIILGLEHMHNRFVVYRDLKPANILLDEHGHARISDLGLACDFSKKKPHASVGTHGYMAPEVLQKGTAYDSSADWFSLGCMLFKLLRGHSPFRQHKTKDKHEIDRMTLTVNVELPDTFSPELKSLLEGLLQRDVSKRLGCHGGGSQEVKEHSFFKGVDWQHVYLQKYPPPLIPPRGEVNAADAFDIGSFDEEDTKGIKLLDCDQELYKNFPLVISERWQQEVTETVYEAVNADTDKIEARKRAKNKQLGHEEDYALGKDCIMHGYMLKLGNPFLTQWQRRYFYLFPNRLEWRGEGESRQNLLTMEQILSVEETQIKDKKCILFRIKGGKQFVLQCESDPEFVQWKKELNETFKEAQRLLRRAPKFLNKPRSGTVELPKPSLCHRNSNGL", "note": "Lines come from different studies, so protocols differ."}
{"Structure (SMILES)": "O=C(c1ccc(Nc2ncc(Cl)c(-c3cc4ccccc4s3)n2)cc1)N1CCC(N2CCCC2)CC1", "observed": "binding", "method": "competition with immobilised ligand", "tested at": "1 µM", "remaining binding": "63%"}
{"Structure (SMILES)": "N[C@H]1CCN(c2nccc(-c3cnn4ncccc34)n2)C1", "observed": "binding", "tested at": "1 µM", "remaining binding": "66%"}
{"Structure (SMILES)": "COc1cnc(Nc2cccc(S(N)(=O)=O)c2)nc1N1CCN(c2ccccc2)C(=O)C1", "observed": "binding", "method": "competition with immobilised ligand", "tested at": "1 µM", "remaining binding": "70%"}
{"Structure (SMILES)": "FC(F)(F)Oc1cccc(-c2cnc3ccc(-c4ccncc4)nn23)c1", "observed": "cell-free assay", "method": "competition with immobilised ligand", "tested at": "5 µM", "remaining binding": "99%"}
{"Structure (SMILES)": "O=C(NCCCN1CCOCC1)c1ccc(Nc2nccc(-c3cc4ccccc4s3)n2)cc1", "observed": "binding", "method": "competition with immobilised ligand", "tested at": "1 µM", "remaining binding": "88%"}
{"Structure (SMILES)": "O=C(Nc1cnc(Oc2ccc(F)cc2)nc1)N1CCc2ncccc2[C@@H]1c1ccc(F)cc1", "observed": "cell-free assay", "method": "competition with immobilised ligand", "tested at": "1 µM", "remaining binding": "96%"}
{"Structure (SMILES)": "O=C(NCC1CCOCC1)c1n[nH]cc1NC(=O)c1c(F)cccc1F", "observed": "binding", "method": "competition with immobilised ligand", "tested at": "1 µM", "remaining binding": "44%"}
{"Structure (SMILES)": "F[C@@H]1CCN(c2nccc(-c3cnn4ncccc34)n2)C1", "observed": "binding", "tested at": "1 µM", "remaining binding": "13%"}
{"Structure (SMILES)": "c1cncc(-c2cccc(Nc3nccc(NC4CCCCC4)n3)c2)c1", "observed": "binding", "method": "competition with immobilised ligand", "tested at": "10 µM", "remaining binding": "99%"}
{"Structure (SMILES)": "c1cnn2ncc(-c3ccnc(N4CCC45COC5)n3)c2c1", "observed": "binding", "tested at": "1 µM", "remaining binding": "29%"}
{"Structure (SMILES)": "Cc1nc(N2CC[C@@H](O)C2)ncc1-c1cc(C(F)(F)F)cc2[nH]ncc12", "observed": "binding", "method": "competition with immobilised ligand", "tested at": "1 µM", "remaining binding": "87%"}
{"Structure (SMILES)": "O=C(c1ccc(Nc2ncc(Cl)c(-c3ccc(Cl)s3)n2)cc1)N1CCC(N2CCCC2)CC1", "observed": "binding", "method": "competition with immobilised ligand", "tested at": "1 µM", "remaining binding": "46%"}
{"Structure (SMILES)": "O=C1CCc2cc(Nc3cc(OC4CCOCC4)c([N+](=O)[O-])cc3Cl)ccc2N1", "observed": "cell-free assay", "method": "competition with immobilised ligand", "tested at": "1 µM", "remaining binding": "100%"}
{"Structure (SMILES)": "COc1ccnn2ncc(-c3ccnc(N(C)C)n3)c12", "observed": "binding", "tested at": "1 µM", "remaining binding": "57%"}
{"Structure (SMILES)": "O=C(Nc1ccc(Oc2ccc(F)cc2)cc1)N1CCc2ncccc2[C@H]1c1ccc(F)cc1", "observed": "cell-free assay", "method": "competition with immobilised ligand", "tested at": "1 µM", "remaining binding": "95%"}
{"Structure (SMILES)": "COc1ncc2cc3ccccc3nc2c1C#N", "observed": "cell-free assay", "method": "competition with immobilised ligand", "tested at": "5 µM", "remaining binding": "53%"}
{"Structure (SMILES)": "COc1ccc2c(c1)O[C@H](c1ccc(OC)c(OC)c1)C[C@@H]2NC(=O)C1(c2ccc3c(c2)OC(F)(F)O3)CC1", "observed": "cell-free assay", "method": "competition with immobilised ligand", "tested at": "1 µM", "remaining binding": "100%"}
{"Structure (SMILES)": "C[C@H]1CCN(c2nccc(-c3cnn4ncccc34)n2)C1", "observed": "binding", "tested at": "1 µM", "remaining binding": "33%"}
{"Structure (SMILES)": "C[C@H](c1ccnc(Nc2nc3ccc(-c4cc(N(C)C)ncn4)cc3[nH]2)c1)N1CCN(C(=O)CC(F)(F)F)CC1", "observed": "cell-free assay", "method": "competition with immobilised ligand", "tested at": "0.1 µM", "remaining binding": "100%"}
{"Structure (SMILES)": "CN(CCCC(F)(F)F)c1nccc(-c2cnn3ncccc23)n1", "observed": "binding", "tested at": "1 µM", "remaining binding": "100%"}
